Assay results as given in PMC4495401 (Genes & Development, 2015).
Substitutions are numbered along the chain they refer to. Entries after “also recorded” stand apart in the source; their conditions may differ.

Assays:
p53-AMC peptide = assay: ITC, resveratrol to p53-AMC peptide; format: binding; conditions: 25°C
[1] = system: fluorophore-attached p53 peptides; conditions: ref Borra et al. 2005; Pacholec et al. 2010; cited from earlier work
[2] = biological target: SIRT1 NTD (isolated protein domain); assay: ITC, resveratrol to isolated SIRT1 NTD; format: binding, human; conditions: 25°C
SIRT1 E230K mutant = biological target: T1, SIRT1 E230K mutant (Homo sapiens, UniProt Q96EB6, C253S/C268S/C501S/C502S/DEL513-640/E230K); assay: Enzyme-coupled deacetylation assay, SIRT1 E230K; format: biochemical; conditions: p53-AMC 100 μM, 0.2 mM resveratrol, PBS pH 7.4, 37°C
T1 sequence (Q96EB6 with tags, fused parts or gaps E230K/C253S/C268S/C501S/C502S/DEL513-640 limits assumed): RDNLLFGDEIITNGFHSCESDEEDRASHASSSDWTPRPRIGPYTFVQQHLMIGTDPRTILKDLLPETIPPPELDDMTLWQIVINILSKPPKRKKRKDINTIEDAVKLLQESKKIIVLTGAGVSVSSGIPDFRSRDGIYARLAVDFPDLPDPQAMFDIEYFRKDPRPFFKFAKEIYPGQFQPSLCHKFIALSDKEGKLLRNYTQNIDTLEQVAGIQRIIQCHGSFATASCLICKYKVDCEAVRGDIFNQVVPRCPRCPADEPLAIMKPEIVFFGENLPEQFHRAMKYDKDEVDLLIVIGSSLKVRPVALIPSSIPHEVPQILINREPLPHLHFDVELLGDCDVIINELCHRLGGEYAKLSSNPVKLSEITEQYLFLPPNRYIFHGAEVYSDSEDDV
Procedure, shortened: (§1)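 Mutants are made in the SIRT1-143CS background. Continuous coupled assay in PBS pH 7.4: 2 mM NAD, 100 μM p53-AMC, ±0.2 mM resveratrol, 0.2 mM NADH, 3.3 mM α-ketoglutarate, 1 μM PncA, 3 U glutamate dehydrogenase, 1 mM DTT, 2% DMSO. Pre-equilibrated 5–10 min at 37°C without NAD, then started with NAD. A340 followed 15 min, minus no-NAD background. Rate taken from the linear portion, three repeats.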

SIRT1-143 = assay: Enzyme-coupled deacetylation assay, SIRT1-143; format: biochemical, human; conditions: p53-AMC substrate, 0.5 mM resveratrol (Fig. 1B)
Procedure, shortened: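 Purified tag-free SIRT1 fragments (his-sumo tag removed after Ni-IDA, then size exclusion) in the continuous nicotinamidase/glutamate dehydrogenase-coupled assay. NADH oxidation was read at 340 nm using an extinction coefficient of 6.22 mM−1 cm−1. Reactions at 37°C in PBS pH 7.4, started with NAD, with and without resveratrol. Background from no-NAD controls was subtracted.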

SIRT1-143CS = biological target: T2, SIRT1-143CS (Homo sapiens, UniProt Q96EB6, C253S/C268S/C501S/C502S/DEL513-640); format: biochemical; conditions: 0.2 mM resveratrol, PBS pH 7.4, 37°C
T2 sequence (Q96EB6 with tags, fused parts or gaps C253S/C268S/C501S/C502S/DEL513-640 limits assumed): T1 sequence (Q96EB6 with tags, fused parts or gaps E230K/C253S/C268S/C501S/C502S/DEL513-640 limits assumed) with K88E

SIRT1 E230A mutant = biological target: T3, SIRT1 E230A mutant (Homo sapiens, UniProt Q96EB6, C253S/C268S/C501S/C502S/DEL513-640/E230A); assay: Enzyme-coupled deacetylation assay, SIRT1 E230A; format: biochemical; conditions: p53-AMC 100 μM, 0.2 mM resveratrol, PBS pH 7.4, 37°C
T3 sequence (Q96EB6 with tags, fused parts or gaps E230A/C253S/C268S/C501S/C502S/DEL513-640 limits assumed): T1 sequence (Q96EB6 with tags, fused parts or gaps E230K/C253S/C268S/C501S/C502S/DEL513-640 limits assumed) with K88A
Procedure, shortened: as §1

SIRT1 Q222A/N226A mutant = biological target: T4, SIRT1 Q222A/N226A mutant (Homo sapiens, UniProt Q96EB6, C253S/C268S/C501S/C502S/DEL513-640/N226A/Q222A); assay: Enzyme-coupled deacetylation assay, SIRT1 Q222A/N226A; format: biochemical; conditions: p53-AMC 100 μM, 0.2 mM resveratrol, PBS pH 7.4, 37°C
T4 sequence (Q96EB6 with tags, fused parts or gaps Q222A/N226A/C253S/C268S/C501S/C502S/DEL513-640 limits assumed): T1 sequence (Q96EB6 with tags, fused parts or gaps E230K/C253S/C268S/C501S/C502S/DEL513-640 limits assumed) with Q80A, N84A, K88E
Procedure, shortened: as §1

SIRT5 = conditions: fluorogenic Fluor-de-Lys (FdL) peptide substrate; ref Gertz et al. 2012; cited from earlier work
[3] = biological target: T5, SIRT1-143CS (C253S, C268S, C501S, C502S) (Homo sapiens, UniProt Q96EB6, C253S/C268S/C501S/C502S/DEL513-640); assay: ITC peptide binding, SIRT1-143CS; conditions: 25°C, 0.5 mM resveratrol
T5 sequence (Q96EB6 with tags, fused parts or gaps C253S/C268S/C501S/C502S/DEL513-640 limits assumed): T1 sequence (Q96EB6 with tags, fused parts or gaps E230K/C253S/C268S/C501S/C502S/DEL513-640 limits assumed) with K88E
Procedure, shortened: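 p53-AMC peptide ([acR]HK[Kac]-AMC) at 1.5 mM was titrated into 0.1 mM SIRT1 protein at 25°C with 600 rpm stirring. The run used 20 injections, a 0.5 μL first drop that was not used, 2 μL drops thereafter and 2 min intervals. Titrant and protein were both in 20 mM HEPES pH 7.5, 150 mM NaCl, 10% glycerol, with or without 0.5 mM resveratrol. Buffer-only titrant heat was subtracted, and KD came from a one-site fit.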

SIRT3 = conditions: fluorogenic Fluor-de-Lys (FdL) peptide substrate; ref Gertz et al. 2012; cited from earlier work
SIRT1 R446A mutant = biological target: T6, SIRT1 R446A mutant (Homo sapiens, UniProt Q96EB6, C253S/C268S/C501S/C502S/DEL513-640/R446A); assay: Enzyme-coupled deacetylation assay, SIRT1 R446A; format: biochemical; conditions: p53-AMC 100 μM, 0.2 mM resveratrol, PBS pH 7.4, 37°C
T6 sequence (Q96EB6 with tags, fused parts or gaps C253S/C268S/R446A/C501S/C502S/DEL513-640 limits assumed): T1 sequence (Q96EB6 with tags, fused parts or gaps E230K/C253S/C268S/C501S/C502S/DEL513-640 limits assumed) with K88E, R304A
Procedure, shortened: as §1

binding affinity between resveratrol and the p53-AMC peptide (p53-AMC peptide): too weak to be reliably quantitated
binding affinity between resveratrol and the SIRT1 NTD [2]: too weak to be reliably quantitated
effect of resveratrol on Km for PGC-1α and FOXO3a peptides (SIRT1-143CS; native peptides without fluorophore): less pronounced
SMILES: Oc1ccc(/C=C/c2cc(O)cc(O)c2)cc1 [resveratrol]
interaction with fluorophore-attached p53 peptides [1]: weakly
stimulatory effect of resveratrol (SIRT1 E230K mutant): significantly reduced the stimulatory effect of resveratrol
stimulation of deacetylase activity by resveratrol (SIRT1-143): stimulated by resveratrol in a manner similar to that of the full-length protein
effect of resveratrol on Km for the p53-AMC peptide (SIRT1-143CS): significantly lowered the Km value for the p53-AMC peptide; also recorded: lowered the Km value of the fluorogenic peptide
stimulatory effect of resveratrol (SIRT1 E230A mutant): significantly reduced the stimulatory effect of resveratrol
response to the addition of resveratrol (SIRT1 Q222A/N226A mutant): conspicuous level of reduction in response to the addition of resveratrol
effect on SIRT5 activity (SIRT5): stimulate the activity of SIRT5
effect of resveratrol on binding between SIRT1 and the p53-AMC peptide [3]: increased the binding between SIRT1 and the p53-AMC peptide
effect on SIRT3 activity (SIRT3): inhibit SIRT3
level of resveratrol stimulation (SIRT1 R446A mutant): level of resveratrol stimulation similar to that of the E230K mutant
